Calpain2 inh = inhibitors of pig calpain II, primary screen, biochemical, fluorogenic peptide substrate, 1536-well | purified calpain II, 30 min | inhibition, % at 16 µM | 220,000 tested, 0.37% active | AID 1236, 2008;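 active = inhibition above about 50%, limit read from the data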
Thrombin inh = human alpha-thrombin inhibitors, primary screen, counter-screen for coagulation protease inhibitor project, biochemical, 1536-well, fluorogenic AMC substrate. inhibition, % at 5 µM. Prothrombin (Homo sapiens), P00734. Boc-VPR-AMC fluorogenic substrate cleavage. 220,000 tested, 0.26% active;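 active = inhibition at or above 40%; inactive = inhibition below 40%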
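System – human alpha-thrombin · Medium – pH 7.5 Tris (50 mM) with NaCl 150 mM, Tween 20 0.05% · Compound – single-point dosing at 5 µM, 0.2% DMSO · Incubation – enzyme reaction carried out at room temperature · Technique – fluorescence of released AMC, ex 355 nm, em 460 nm · Read-out basis – % inhibition of thrombin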
FXIa inh = human FXIa protease inhibitors, primary screen, biochemical, 1536-well; Coagulation factor XI (Homo sapiens), P03951; purified FXIa, Boc-Glu-Ala-Arg-AMC fluorogenic substrate; inhibition, % at 5 µM; 220,000 tested, 0.14% active; AID 798, 2007;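 active = inhibition of at least 40%; inactive = inhibition below 40%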;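 note: fluorescence of freed AMC excited at 355 nm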
FXIIa inh = human FXIIa protease inhibitors, primary screen, biochemical, 1536-well; purified FXIIa, Boc-QGR-AMC fluorogenic substrate, 2 h; inhibition, % at 5 µM; 220,000 tested, 0.3% active; AID 800, 2007; in the data active = inhibition above about 40%
Target sequence (P00748 20-372 limits assumed): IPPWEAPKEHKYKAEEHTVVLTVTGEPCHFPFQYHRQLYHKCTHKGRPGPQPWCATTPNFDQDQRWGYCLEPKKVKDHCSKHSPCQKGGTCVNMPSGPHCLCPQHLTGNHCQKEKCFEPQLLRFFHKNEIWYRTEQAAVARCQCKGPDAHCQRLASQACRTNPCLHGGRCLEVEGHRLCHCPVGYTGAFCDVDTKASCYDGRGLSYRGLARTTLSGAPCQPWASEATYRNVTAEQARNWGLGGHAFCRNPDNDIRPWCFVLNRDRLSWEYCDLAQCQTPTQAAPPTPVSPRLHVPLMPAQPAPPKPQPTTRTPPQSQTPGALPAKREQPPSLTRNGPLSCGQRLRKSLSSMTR
Target sequence (P00748 373-615 limits assumed): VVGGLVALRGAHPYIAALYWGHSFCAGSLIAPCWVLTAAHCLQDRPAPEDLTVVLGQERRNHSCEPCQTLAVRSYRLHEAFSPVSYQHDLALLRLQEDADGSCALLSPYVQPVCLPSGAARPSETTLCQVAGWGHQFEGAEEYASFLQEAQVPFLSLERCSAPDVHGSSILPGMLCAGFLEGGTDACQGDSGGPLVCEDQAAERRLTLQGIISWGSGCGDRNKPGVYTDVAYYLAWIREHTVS
KLK5 inh = human KLK5 protease inhibitors, primary screen, biochemical, 1536-well; 210,000 tested, 0.59% active; Kallikrein-5 (Homo sapiens), Q9Y337; inhibition, % at 5 µM; recombinant hK5, fluorogenic AMC substrate cleavage;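 active = inhibition of 40% or more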
A number is an active result. An excerpt weighted towards active compounds, which were near 1.4% of everything screened.

Screening Cc1cccc2c(N=O)c(O)[nH]c12 returned Calpain2 inh inactive, Thrombin inh inactive, FXIa inh inactive, FXIIa inh inactive and KLK5 inh inactive.
For O=C(COc1ccc(Cl)cc1)NCc1nnc(SCC(=O)Nc2ccc(F)cc2F)o1 the results were Calpain2 inh inactive, Thrombin inh inactive, FXIa inh inactive, FXIIa inh inactive and KLK5 inh inactive.
Screening O=c1cc(/N=C/c2coc3c(ccc4ccccc43)c2=O)[nH]c(=S)[nH]1 returned Calpain2 inh inactive, Thrombin inh inactive, FXIa inh inactive, FXIIa inh inactive and KLK5 inh inactive.
COc1ccc(N(C)C(=O)c2oc(=O)c3ccccc3c2-c2ccc(C)cc2)c(OC)c1 was read as Calpain2 inh inactive, Thrombin inh inactive, FXIa inh inactive, FXIIa inh inactive and KLK5 inh inactive.
O=c1c2c3c(sc2n(CCN2CCOCC2)c(=O)n1Cc1ccco1)CCCCC3 was read as Calpain2 inh inactive, Thrombin inh inactive, FXIa inh inactive, FXIIa inh inactive and KLK5 inh inactive.
CCOC(=O)c1c(C)nc(-c2ccccc2)nc1NC(=O)CC was read as Calpain2 inh inactive, Thrombin inh inactive, FXIa inh inactive, FXIIa inh inactive and KLK5 inh 58.
`S=C(c1ccc(N2CCCC2)cc1)N1CCCCC1` gave Calpain2 inh 64, Thrombin inh inactive, FXIa inh inactive, FXIIa inh inactive and KLK5 inh inactive.
COc1cc(NC(=O)Cn2nc(Cc3cccnc3)c3ccccc3c2=O)cc(OC)c1OC was read as Calpain2 inh inactive, Thrombin inh inactive, FXIa inh inactive, FXIIa inh inactive and KLK5 inh inactive.
For Cn1c(=O)cc(OCCCC(=O)NC2CCCC2)c2ccccc21 the results were Calpain2 inh inactive, Thrombin inh inactive, FXIa inh inactive, FXIIa inh inactive and KLK5 inh 70.0.
For Cc1c(C(=O)N2CCOCC2)sc2ncnc(N3CCc4ccccc4C3)c12 the results were Calpain2 inh inactive, Thrombin inh inactive, FXIa inh inactive, FXIIa inh 45 and KLK5 inh inactive.
Screening CCOC(=O)CSC1=NC(=O)/C(=C\c2ccc(OC(C)=O)cc2)S1 returned Calpain2 inh inactive, Thrombin inh inactive, FXIa inh inactive, FXIIa inh inactive and KLK5 inh 52.6.
For CN(/N=C/c1ccc2c(c1)OCO2)c1nc(N2CCOCC2)nc(N2CCOCC2)n1 the results were Calpain2 inh inactive, Thrombin inh inactive, FXIa inh inactive, FXIIa inh 100 and KLK5 inh inactive.
For COc1cccc(CNc2ccc(F)c([N+](=O)[O-])c2)c1O the results were Calpain2 inh 84, Thrombin inh inactive, FXIa inh inactive, FXIIa inh inactive and KLK5 inh inactive.
Cc1ccc(-n2nnnc2CCl)cc1 was read as Calpain2 inh inactive, Thrombin inh inactive, FXIa inh inactive, FXIIa inh inactive and KLK5 inh inactive.
Cc1cc(C)nc(SCC(=O)c2cc3ccccc3oc2=O)n1 was read as Calpain2 inh inactive, Thrombin inh inactive, FXIa inh inactive, FXIIa inh inactive and KLK5 inh inactive.
`Oc1ccccc1-c1cc(-c2ccc3c(c2)OCCO3)n[nH]1` gave Calpain2 inh 54, Thrombin inh inactive, FXIa inh inactive, FXIIa inh inactive and KLK5 inh inactive.
Screening COCCNC(=O)NC(=O)CSc1nc(C)c(C)c(C)n1 returned Calpain2 inh inactive, Thrombin inh inactive, FXIa inh inactive, FXIIa inh inactive and KLK5 inh inactive.
COC(=O)CNC(=O)C(Cc1c[nH]c2ccccc12)NC(=O)Oc1ccccc1 (stereo unspecified) was read as Calpain2 inh inactive, Thrombin inh inactive, FXIa inh inactive, FXIIa inh inactive and KLK5 inh inactive.
`CC1CCc2[nH]nc(C(=O)O)c2C1` (stereo unspecified) gave Calpain2 inh inactive, Thrombin inh 77.6, FXIa inh inactive, FXIIa inh inactive and KLK5 inh inactive.
`O=C(NCc1ccccc1)c1cc[n+](CC(=O)c2cccs2)cc1` gave Calpain2 inh inactive, Thrombin inh inactive, FXIa inh inactive, FXIIa inh inactive and KLK5 inh inactive.
`CC1CN(c2nnnn2-c2ccccc2)CC(C)O1` (stereo unspecified) gave Calpain2 inh inactive, Thrombin inh inactive, FXIa inh inactive, FXIIa inh inactive and KLK5 inh 67.
S=C1NC2=C(C(c3ccc(Br)cc3)N1)N1CCC2CC1 (stereo unspecified) was read as Calpain2 inh inactive, Thrombin inh inactive, FXIa inh inactive, FXIIa inh inactive and KLK5 inh 76.
Screening O=c1nc(N2CCOCC2)nc(N/N=C/c2ccc3c(c2)OCO3)[nH]1 returned Calpain2 inh inactive, Thrombin inh inactive, FXIa inh inactive, FXIIa inh inactive and KLK5 inh inactive.
Screening O=S(=O)(CCN1CCCCC1)Oc1ccc(Cl)cc1Cl returned Calpain2 inh inactive, Thrombin inh inactive, FXIa inh inactive, FXIIa inh inactive and KLK5 inh inactive.
`CC(C)C(OC(=O)c1cccs1)C(=O)NCc1ccc2c(c1)OCO2` (stereo unspecified) gave Calpain2 inh inactive, Thrombin inh inactive, FXIa inh inactive, FXIIa inh 57 and KLK5 inh inactive.
Screening Cc1snnc1C(=O)NC(=S)Nc1ccccc1 returned Calpain2 inh inactive, Thrombin inh inactive, FXIa inh inactive, FXIIa inh inactive and KLK5 inh inactive.
`CNC(=S)NNC(=O)c1ccccc1Cl` gave Calpain2 inh inactive, Thrombin inh inactive, FXIa inh inactive, FXIIa inh inactive and KLK5 inh inactive.
CCOCCCn1cnc2c(c1=O)c1nc3ccccc3nc1n2-c1ccccc1 was read as Calpain2 inh inactive, Thrombin inh inactive, FXIa inh inactive, FXIIa inh 54 and KLK5 inh inactive.
Screening O=C(O)CN1C(=O)Nc2ccc(Br)cc2C1c1ccccc1 (stereo unspecified) returned Calpain2 inh inactive, Thrombin inh inactive, FXIa inh inactive, FXIIa inh inactive and KLK5 inh inactive.
Screening CC(=O)c1[nH]c(C)c(C(C)=O)c1C returned Calpain2 inh inactive, Thrombin inh inactive, FXIa inh inactive, FXIIa inh inactive and KLK5 inh 47.

Screening results as filed in PubChem.
